Activity calls are given as the source filed them.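 The calls were made as follows, unless noted: active = compounds giving at least 50% inhibition in the cell-based MKP-3 phosphatase rescue imaging test; inactive = the rest.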
Key:
[1] = inhibitors of TNFa-induced NFkB p65 translocation, primary screen, imaging, HUVEC, MLSMR starter and 10KST1 sets (AID 438;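 active = inhibition above 20% together with a positive visual image hit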;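 also: compound added about 3h40 before a 20 min TNFalpha stimulation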;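 as to inhibition: signal is the nuclear over cytoplasmic p65 intensity ratio per well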); conditions: HUVEC TNFa-induced p65 nuclear translocation; cell count: measured here: nuclei count (cytotoxicity indicator), at 2.08 µM; inhibition: at 2 µM, stronger effect = higher value, 0% TNFa-plus-vehicle, 100% no-TNFa wells
[2] = endothelial E-selectin expression blockers – imaging, HUVEC, immunofluorescence, MLSMR starter and 10KST1 sets, primary screen (AID 487;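 active = visually confirmed hit in the image check and inhibition above 20%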;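 as to inhibition: signal is fraction of cell area covered by stained E-selectin grains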;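 as to nuclei count: 100% = median nuclei count of all wells on the same plate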); conditions: HUVEC TNFalpha-induced E-selectin immunofluorescence imaging, at 2 µM; inhibition: stronger effect = higher value; nuclei count: measured here: cell number, toxicity
[3] = Primary imaging screen for DUSP6 inhibitors that restore phospho-Erk in transfected HeLa cells, chemical complementation (AID 609); conditions: HeLa MKP-3 transfected, phospho-Erk imaging KS statistic, at 10 µM, cells stimulated with TPA for 15 min;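 as to inhibition: phospho-Erk level distribution per well compared with pooled transfected vehicle control wells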
[4] = biological target: Dual specificity protein phosphatase 6 (Homo sapiens) (UniProt Q16828); assay: as above; conditions: HeLa MKP-3 transfected, phospho-Erk imaging KS statistic; at 10 µM; stronger effect = higher value; cells stimulated with TPA for 15 min
Chain of Dual specificity protein phosphatase 6 (Homo sapiens) (Q16828 whole entry, looked up): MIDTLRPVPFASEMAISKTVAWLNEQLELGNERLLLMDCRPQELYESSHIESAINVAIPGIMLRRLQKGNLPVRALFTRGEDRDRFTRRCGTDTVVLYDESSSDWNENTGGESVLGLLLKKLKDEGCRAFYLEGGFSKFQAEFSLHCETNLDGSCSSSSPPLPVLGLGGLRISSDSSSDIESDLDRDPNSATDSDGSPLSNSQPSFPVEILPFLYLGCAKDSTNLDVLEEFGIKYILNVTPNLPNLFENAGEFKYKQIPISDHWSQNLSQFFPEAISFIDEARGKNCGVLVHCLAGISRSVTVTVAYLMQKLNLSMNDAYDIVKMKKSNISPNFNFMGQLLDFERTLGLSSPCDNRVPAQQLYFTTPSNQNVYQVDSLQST

[5] = biological target: Voltage-gated potassium channel subunit beta-2 (Rattus norvegicus) (UniProt P62483); assay: inhibitors of rat Kvbeta2 reductase activity – biochemical, NADPH fluorescence, primary screen (AID 622;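 active = fluorescence slope higher than the sample average by over 3 SD, cut at about -0.22 in these data, passing the limit was not always enough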;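 also: slope of raw intensity against log time taken from 70 to 1610 s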); conditions: recombinant KvBeta, 4-cyanobenzaldehyde reduction, at 10 µM, stronger effect = higher value
Chain of Voltage-gated potassium channel subunit beta-2 (Rattus norvegicus) (P62483 whole entry, looked up): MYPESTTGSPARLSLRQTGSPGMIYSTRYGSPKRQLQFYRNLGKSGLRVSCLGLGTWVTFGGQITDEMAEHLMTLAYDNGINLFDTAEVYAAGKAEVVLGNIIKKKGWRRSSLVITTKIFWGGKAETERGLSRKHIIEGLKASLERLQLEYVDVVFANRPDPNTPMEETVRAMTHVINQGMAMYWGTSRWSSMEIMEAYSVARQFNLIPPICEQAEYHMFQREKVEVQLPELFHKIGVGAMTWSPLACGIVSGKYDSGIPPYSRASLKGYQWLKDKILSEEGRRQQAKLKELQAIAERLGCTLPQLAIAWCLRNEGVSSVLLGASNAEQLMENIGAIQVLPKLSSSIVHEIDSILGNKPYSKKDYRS

[6] = biological target: Voltage-gated potassium channel subunit beta-2 (Rattus norvegicus) (UniProt P62483); assay: enhancers of rat Kvbeta2 NADPH turnover – biochemical, NADPH fluorescence, primary screen (AID 623;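 active = NADPH fluorescence slope more negative than the mean of all samples by about 3 SD, 99.7% confidence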;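 also: fluorescence intensity change per second fitted from 20 to 320 s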); conditions: Recombinant KvBeta, NADPH fluorescence decrease slope, 10 min; at 10 µM; stronger effect = lower value
[7] = biological target: Alpha-2C adrenergic receptor (Homo sapiens) (UniProt P18825); assay: compounds altering alpha2C-coupled GIRK flux – cell-based, HEK293 alpha2C/GIRK1/2, thallium flux, primary screen (AID 624;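 active = fluorescence slope after compound addition differing from the mean of all screened samples at 99.7% confidence, in either direction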;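 also: slope of fluorescence ratio to pre-addition baseline per second over 15 to 24 s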); conditions: thallium flux BTC fluorescence, at 10 µM, actives lie on both sides
Chain of Alpha-2C adrenergic receptor (Homo sapiens) (P18825 whole entry, looked up): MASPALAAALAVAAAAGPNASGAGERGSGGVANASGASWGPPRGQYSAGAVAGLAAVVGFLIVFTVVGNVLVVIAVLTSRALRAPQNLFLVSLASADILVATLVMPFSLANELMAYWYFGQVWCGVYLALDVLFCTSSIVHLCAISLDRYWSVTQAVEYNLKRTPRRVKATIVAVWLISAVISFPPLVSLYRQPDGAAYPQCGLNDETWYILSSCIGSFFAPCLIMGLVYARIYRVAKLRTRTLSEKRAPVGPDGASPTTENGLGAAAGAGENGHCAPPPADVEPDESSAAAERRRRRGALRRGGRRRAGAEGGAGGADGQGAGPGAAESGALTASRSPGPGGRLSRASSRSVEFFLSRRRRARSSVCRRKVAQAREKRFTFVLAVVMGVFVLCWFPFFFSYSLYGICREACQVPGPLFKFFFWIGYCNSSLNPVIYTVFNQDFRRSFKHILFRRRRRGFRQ

[8] = inhibitors of larval lipid processing in zebrafish, primary screen, whole organism, PED6 fluorescence, gall bladder and intestine (AID 686;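 active = a full or partial loss of lipid-probe fluorescence in the fish gall bladder, intestine or both, judged by eye; inactive = no fluorescence loss, or compound toxic to the fish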;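 also: larvae 5 to 7 days old with five fish per well; signal comes from phospholipase A2 cleavage of quenched PED6 carried via bile; overnight exposure to compound and PED6 before scoring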); conditions: Zebrafish larvae PED6 lipid processing, fluorescence scoring; screened at 20 µM (by protocol)
In short: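 Also added: quenched phospholipase substrate PED6, 100 nM final, ingested by larvae; System: zebrafish larvae, 5-7 d; Quantity: 5 larvae per well; Compound: 20 µM single dose; Schedule: overnight compound and PED6 incubation; Read-out: visual per-well fluorescence inhibition score; Measured by: By-eye fluorescence microscopy; Medium: E3.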

[9] = loss of swimming-algae plug formation – whole organism, Chlamydomonas reinhardtii, WT vs cilia-less mutant, absorbance, 96-well, primary screen (AID 463189;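 active = inhibition at or above 50% relative to wild type and mutant plate controls; inactive = inhibition below 50%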;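 also: 0% = wild type cc124 cells in DMSO and 100% = ciliumless bld1 mutant cells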); conditions: Chlamydomonas reinhardtii gravitaxis, OD600 absorbance, 2 days; at 10 µM; stronger effect = higher value
[10] = measured here: cell density z-score
[11] = measured here: nuclear c-Myc green intensity z-score
[12] = measured here: nuclear pErk red intensity z-score, stronger effect = higher value

SMILES | cell count [1] | inhibition [1] | inhibition [2] | nuclei count [2] [%] | z-score [3, 10] | z-score [3, 11] | z-score [3, 12] | inhibition [4] | fluorescence slope [5] | NADPH fluorescence slope [6] | slope [7] | outcome [8] | inhibition [9]
CCCCCCn1c(C(C)O)nc2ccccc21 (centres undefined) | 528 | -16.2% (inactive) | -111% (inactive) | 156 | 1.01 | -0.165 | -1.61 | 11.9% (inactive) | -0.5 (inactive) | -5.9e-05 (inactive) | 0.0045 (inactive) | inactive; toxic | 28% (inactive)
S=c1[nH]nc(-c2ccco2)n1Cc1ccccc1 | 367 | -8.2% (inactive) | -105% (inactive) | 110 | -1.5 | 1.31 | -1.88 | 11.9% (inactive) | -0.477 (inactive) | -0.000234 (inactive) | 0.00534 (inactive) | inactive | -18.5% (inactive)
CCCCOC(=O)C(C)c1c(C)[nH]c(=S)[nH]c1=O (centres undefined) | 479 | -1.2% (inactive) | -142% (inactive) | 138 | 0.126 | 0.523 | -0.0829 | -3.5% (inactive) | -0.505 (inactive) | -3.9e-05 (inactive) | 0.00553 (inactive) | inactive | 11.1% (inactive)
CCCSc1nc(C)c(CC(=O)O)c(=O)[nH]1 | 381 | -7.9% (inactive) | -71.2% (inactive) | 190 | -2.53 | 0.0307 | -0.67 | 1.75% (inactive) | -0.45 (inactive) | -0.00012 (inactive) | 0.00515 (inactive) |  | 21.4% (inactive)
CCCOc1ccc(/C(O)=C2/C(=O)C(=O)N(CCN(C)C)C2c2ccc(OC)c(OC)c2)cc1 (centres undefined) | 461 | -7.3% (inactive) | -136% (inactive) | 167 | -0.67 | 0.995 | 0.868 | 6.04% (inactive) | -0.411 (inactive) | -6.1e-05 (inactive) | 0.00495 (inactive) | inactive | 8% (inactive)
COc1cccc(C2=CC(c3ccccc3)n3nnnc3N2)c1 (centres undefined) | 586 | 22.3% (inactive) | -12.1% (inactive) | 120 | 0.0896 | 0.142 | -0.691 | -7.01% (inactive) | -0.275 (inactive) | 1.9e-05 (inactive) | 0.00526 (inactive) | inactive | 22.4% (inactive)
CCOc1cccc(-c2nnc3sc(-c4ccco4)nn23)c1 | 668 | -1.9% (inactive) | -152% (inactive) | 182 | 0.882 | 2.36 | -0.0575 | -13.3% (inactive) | -0.428 (inactive) | -0.000142 (inactive) | 0.00609 (inactive) | inactive | 18.3% (inactive)
COc1ccccc1-n1c(=O)c2c3c(sc2n2c(SC)nnc12)CCC3 | 612 | -29% (inactive) | -100% (inactive) | 169 | -1.08 | -0.0482 | 1.7 | -0.608% (inactive) | -0.367 (inactive) | -5.4e-05 (inactive) | 0.00462 (inactive) | inactive | 16.5% (inactive)
Cc1nc(NCc2ccccc2)c(C(N)=O)c2c1COC(C)(C)C2 | 643 | -5.8% (inactive) | -17.6% (inactive) | 192 | 0.783 | 0.565 | -0.208 | 9.39% (inactive) | -0.512 (inactive) | -7.6e-05 (inactive) | 0.00486 (inactive) | inactive | -5.71% (inactive)
COc1ccccc1OCC(=O)Nc1ccc(S(=O)(=O)Nc2cc(C)nc(C)n2)cc1 | 571 | -6.6% (inactive) | 3% (inactive) | 159 | 0.333 | 1.18 | -0.662 | 4.25% (inactive) | -0.303 (inactive) | 1.9e-05 (inactive) | 0.0043 (inactive) | inactive | -4.91% (inactive)
c1ccc(CN2CCN(c3nc(-c4ccccn4)nc4ccccc34)CC2)cc1 | 275 | -1.9% (inactive) | -134% (inactive) | 96.6 | 0.978 | -1.13 | -0.507 | 20.2% (inactive) | -0.498 (inactive) | 4.9e-06 (inactive) | 0.00604 (inactive) |  | 130% (active)
COc1cc(C2C3C(=O)N(c4ccc(F)cc4)C(=O)C3ON2c2ccccc2)ccc1O (centres undefined) | 470 | -13.5% (inactive) | -60% (inactive) | 137 | -1.73 | -0.628 | 0.0709 | -13.3% (inactive) | -0.498 (inactive) | -3.2e-05 (inactive) | 0.00461 (inactive) | inactive | 16.5% (inactive)
COC(=O)c1[nH]c2cc(OC)ccc2c1NC(=O)CN1CCC(C(N)=O)CC1 | 363 | 2.6% (inactive) | 14.4% (inactive) | 134 | 0.612 | -0.732 | -0.532 | 9.42% (inactive) | -0.434 (inactive) | -0.000147 (inactive) | 0.00651 (inactive) | inactive | 25.6% (inactive)
CCOc1ccc(C2C(C(=O)c3ccc(C)o3)=C(O)C(=O)N2CCN2CCOCC2)cc1OC (centres undefined) | 248 | -6% (inactive) | -49.4% (inactive) | 93.8 | 0.462 | 0.354 | 0.737 | -12.3% (inactive) | -0.458 (inactive) | -2.1e-05 (inactive) | 0.00423 (inactive) |  | -15.3% (inactive)
O=C(Nc1cccnc1)c1cccnc1 | 639 | 0.9% (inactive) | -26.7% (inactive) | 158 | -0.532 | 0.364 | -0.22 | 0.671% (inactive) | -0.534 (inactive) | -3.1e-05 (inactive) | 0.00505 (inactive) | inactive | 3.69% (inactive)
COCCN(CCOC)C(=O)C12CCC(C)(C(=O)C1)C2(C)C (centres undefined) | 237 | -4.2% (inactive) | 17.3% (inactive) | 124 | 0.486 | 2.03 | 1.23 | 10.5% (inactive) | -0.458 (inactive) | -5.9e-05 (inactive) | 0.00572 (inactive) |  | -24.6% (inactive)
COc1cc(C2C(C#N)=C(N)Oc3cc(C)n(Cc4ccccn4)c(=O)c32)cc2c1OCO2 (centres undefined) | 433 | 6.2% (inactive) | -56.2% (inactive) | 88.8 | -2.67 | -0.393 | 1.97 | 11.4% (inactive) | -0.442 (inactive) | -1.2e-05 (inactive) | 0.00753 (inactive) | inactive | -11.1% (inactive)
COC(=O)c1ccccc1NC=C1C(=O)OC2(CCCCC2)OC1=O | 343 | -9% (inactive) | 27.4% (inactive) | 86.4 | -1.26 | -1.2 | -0.313 | 1.42% (inactive) | -0.443 (inactive) | -1.9e-05 (inactive) | 0.00691 (inactive) | inactive | 46.5% (inactive)
CC1(C)Cc2c(c(-c3ccccc3)nc3[nH][nH]c(=O)c23)CO1 | 666 | -17.1% (inactive) | -370% (inactive) | 162 | 0.742 | -0.0557 | 0.36 | -3.98% (inactive) | -0.513 (inactive) | -7.2e-05 (inactive) | 0.00403 (inactive) | inactive | 21% (inactive)
CC(=O)C1=C(O)C(=O)N(Cc2cccnc2)C1c1ccccc1Cl (centres undefined) | 645 | -3.5% (inactive) | -41.7% (inactive) | 140 | 1.32 | -1.67 | -1.62 | 31.1% (inactive) | -0.49 (inactive) | -0.000254 (inactive) | 0.00582 (inactive) | inactive | 10.6% (inactive)
CCOC(=O)CC(=O)CSc1nc(N)c(C#N)c(-c2ccc(F)cc2)c1C#N | 650 | -5.7% (inactive) | 44% (inactive) | 167 | -1.03 | 0.96 | 2.1 | -7.28% (inactive) | -0.366 (inactive) | -6.3e-05 (inactive) | 0.00627 (inactive) | inactive | -14.2% (inactive)
CN1c2ccccc2N(C)C1c1c(O)ccc2ccccc12 | 340 | -22% (inactive) | -387% (inactive) | 180 | 0.38 | -1.52 | 0.412 | -2.07% (inactive) | -0.407 (inactive) | -4.1e-05 (inactive) | 0.00586 (inactive) | inactive | 1.66% (inactive)
COC(=O)CN(c1nc(C)cc(OC)n1)S(=O)(=O)c1ccccc1 | 568 | -3.9% (inactive) | -82.4% (inactive) | 122 | -1.67 | 0.823 | -0.13 | 3.56% (inactive) | -0.391 (inactive) | -2.2e-05 (inactive) | 0.00529 (inactive) | inactive | -16.2% (inactive)
Oc1ccc2ccccc2c1/C=N/n1cnnc1 | 538 | -5.9% (inactive) | -57.1% (inactive) | 217 | 0.969 | 0.692 | -0.685 | -2.91% (inactive) | -0.356 (inactive) | -1.6e-05 (inactive) | 0.00487 (inactive) | inactive | -4.69% (inactive)
CCOC(=O)c1c(SC)nc(SC)c2c1CCC2 | 648 | -8.1% (inactive) | -63.6% (inactive) | 182 | 0.267 | 0.0457 | 1.4 | -5.62% (inactive) | -0.394 (inactive) | -4.6e-05 (inactive) | 0.00956 (inactive) | inactive | -10% (inactive)
O=C(Nc1nc(NC(=O)c2ccco2)n(-c2ccccc2)n1)c1ccccc1 | 339 | -8.5% (inactive) | -1.3% (inactive) | 157 | 0.978 | -0.403 | -0.743 | -7.01% (inactive) | -0.452 (inactive) | -0.000125 (inactive) | 0.00175 (inactive) | inactive; toxic | 1.31% (inactive)
